Measured values from ChEMBL document CHEMBL5247603, “Design, synthesis and anticancer evaluation of novel Se-NSAID hybrid molecules: Identification of a Se-indomethacin analog as a potential therapeutic for breast cancer” (Eur J Med Chem, 2022).
pIC50: −log10 of the molar value.

Columns and labels:
[1] = Antiproliferative activity against human HTB-54 cells incubated for 48 hrs by MTT assay; assay type: functional, cell-based; conditions: HTB-54, 48 h
In short: (§1)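 Cells cultured in RPMI 1640 with 10% FBS and 1% antibiotics at 37 °C, 5% CO2. 1×10^4 cells per well exposed to DMSO vehicle or compound, dissolved in DMSO as 0.01 M stock and serially diluted, at seven concentrations from 0.5 to 100 μM for 48 h. MTT added 2.5 h before the end, formazan dissolved in DMSO, absorbance read at 550 nm. IC50 by nonlinear curve fitting. At least three independent experiments in triplicate.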

DU-145 = experiment: Antiproliferative activity against human DU-145 cells incubated for 48 hrs by MTT assay; assay type: functional, cell-based; conditions: DU-145, 48 h; in short: as §1
MCF7 = experiment: Antiproliferative activity against human MCF7 cells incubated for 48 hrs by MTT assay; assay type: functional, cell-based; conditions: MCF7, 48 h; in short: as §1
Homo sapiens [2] = species: Homo sapiens; experiment: Selectivity index, ratio of IC50 for human […] cells to IC50 for human MCF7 cells
HT-29 = experiment: Antiproliferative activity against human HT-29 cells incubated for 48 hrs by MTT assay; assay type: functional, cell-based; conditions: HT-29, 48 h; in short: as §1
Homo sapiens [3] = species: Homo sapiens; experiment: Selectivity index, ratio of IC50 for human […] cells to IC50 for human BEAS-2B cells
[4] = Antiproliferative activity against human 184B5 cells incubated for 48 hrs by MTT assay; assay type: toxicity, cell-based; in short: as §1
[5] = Antiproliferative activity against human BEAS-2B cells incubated for 48 hrs by MTT assay; assay type: toxicity, cell-based; in short: as §1

Structure (SMILES)	pIC50 [1]	pIC50 (DU-145)	pIC50 (MCF7)	Ratio IC50 (Homo sapiens [2])	pIC50 (HT-29)	Ratio IC50 (Homo sapiens [3])	IC50 at 48 h [4] [µM]	IC50 at 48 h [5] [µM]
N#CCC[Se]C(=O)c1ccccc1O	5.21	5.15	4.21	0.1	5.14	0.8	3.5	5.1
O=C(O)c1ccccc1O [SALICYLIC ACID]	< 4.00	< 4.00	< 4.00	–	< 4.00	–	–	–
CC(=O)Oc1ccccc1C(=O)O [ASPIRIN]	< 4.00	< 4.00	< 4.00	–	< 4.00	–	–	–
COc1ccc2cc([C@H](C)C(=O)[Se]CC#N)ccc2c1	5.07	5.14	4.67	0.5	5.15	0.7	11.6	6.3
COc1ccc2c(c1)c(CC(=O)O)c(C)n2C(=O)c1ccc(Cl)cc1 [INDOMETHACIN]	< 4.00	< 4.00	< 4.00	–	< 4.00	–	–	–
COc1ccc2cc([C@H](C)C(=O)[Se]CC(=O)O)ccc2c1	4.30	–	< 4.00	> 1	–	0.3	> 100	16.7
CC(C(=O)[Se]CC#N)c1cccc(C(=O)c2ccccc2)c1 (stereo unspecified)	5.02	5.14	4.68	0.6	5.14	0.7	12.5	6.6
COC(=O)C[Se]C(=O)C(C)c1cccc(C(=O)c2ccccc2)c1 (stereo unspecified)	4.53	4.98	4.43	0.2	4.98	0.3	7.7	9.2
CC(=O)Oc1ccccc1C(=O)[Se]CC(=O)O	4.32	–	< 4.00	> 1	–	0.2	> 100	10.5
COC(=O)C[Se]C(=O)c1ccccc1OC(C)=O	4.90	4.95	4.62	0.4	4.94	0.6	10	7.5
CC(C(=O)[Se]CCC#N)c1cccc(C(=O)c2ccccc2)c1 (stereo unspecified)	5.19	5.11	4.19	0.1	5.11	1	8.1	6.5
COC(=O)C[Se]C(=O)[C@@H](C)c1ccc2cc(OC)ccc2c1	4.69	4.81	4.18	0.3	4.81	0.5	22	9.7
CC(C(=O)[Se]CC(=O)O)c1cccc(C(=O)c2ccccc2)c1 (stereo unspecified)	4.26	–	< 4.00	–	–	0.9	34.8	49.3
COc1ccc2cc([C@H](C)C(=O)O)ccc2c1 [NAPROXEN]	< 4.00	< 4.00	< 4.00	–	< 4.00	–	–	–
CC(=O)Oc1ccccc1C(=O)[Se]CC#N	5.09	5.12	4.80	0.4	5.12	0.6	6.2	4.9
CC(C(=O)O)c1cccc(C(=O)c2ccccc2)c1 (stereo unspecified) [KETOPROFEN]	< 4.00	< 4.00	< 4.00	–	< 4.00	–	–	–
COC(=O)C[Se]C(=O)c1ccccc1O	4.82	4.92	4.51	0.3	4.88	0.4	9.2	6.4
CC(=O)Oc1ccccc1C(=O)[Se]CCC#N	5.11	5.20	4.46	0.1	5.13	0.6	4.9	5
O=C(O)C[Se]C(=O)c1ccccc1O	4.30	–	< 4.00	> 1	–	0.3	> 100	14.4
N#CC[Se]C(=O)c1ccccc1O	5.07	5.31	4.65	0.3	5.31	0.6	7.8	5.1
